Experimental data of several laboratories.
Protocols differ between the studies behind these lines.
Prostate-specific antigen: Prostate-specific antigen (Homo sapiens, UniProt P07288)
TMEM97: Sigma intracellular receptor 2 (TMEM97, Homo sapiens, UniProt Q5BJF2)
CASP7: Caspase-7 (CASP7, Homo sapiens, UniProt P55210)
ADRA2B: Alpha-2B adrenergic receptor (ADRA2B, Homo sapiens, UniProt P18089)
SIGMAR1: Sigma non-opioid intracellular receptor 1 (SIGMAR1, Cavia porcellus, UniProt Q60492)
ADRA1D: Alpha-1D adrenergic receptor (ADRA1D, Homo sapiens, UniProt P25100)
lecB: Fucose-binding lectin PA-IIL (lecB, Pseudomonas aeruginosa, UniProt Q9HYN5)

Cc1cc(Oc2nccc3ccsc23)ccc1-c1c(C)c(=O)[nH]c(=O)n1C — Ki (Muscarinic acetylcholine receptor M3 (CHRM3, Homo sapiens, UniProt P20309); ligand displacement, radioligand): 4600 nM
CCCC[C@H](NC(=O)[C@H](CCC(N)=O)NC(=O)[C@H](CO)NC(=O)C[C@@H](Cc1ccc2ccccc2c1)NC(=O)CCCCCN)C(=O)N[C@@H](CCCBr)B(O)O — Ki (Prostate-specific antigen; enzyme activity, inhibitor, fluorescence; pH 7.8): 102 nM
CCCn1nc(C(=O)N2CCCCC2)c2c1CCC(NCCCNC)C2 (stereo not shown) — Ki (TMEM97; ligand displacement, radioligand): 1990 nM
O=c1c(O)c(-c2ccc(O)cc2)oc2cc(O)cc(O)c12 — Ki (CASP7; enzyme activity, inhibitor, fluorescence): > 300000 nM
CCCC[C@H](NC(=O)[C@H](CCCCN)NC(=O)[C@H](CO)NC(=O)[C@H](CO)NC(=O)OCc1ccccc1)C(=O)N[C@@H](Cc1ccccc1)B(O)O — Ki (Prostate-specific antigen; enzyme activity, inhibitor, fluorescence; pH 7.8): 165 nM
O=C(CN(CCCCI)CCCN1CCN(C2CCCCC2)CC1)Nc1ccc(C(=O)c2ccccc2)cc1 — Ki (TMEM97; ligand displacement, radioligand; cell membranes): 45 nM
CN(Cc1ccc(NC(=O)C2=Cc3cc(-c4ccc(OCCCCCF)cc4)ccc3CCC2)cc1)C1CCOCC1 — Ki (ADRA2B; ligand displacement, radioligand): 6810 nM
O=C(NCCN1CCCCC1)c1ccc(OCCCF)c(Br)c1 — Ki (SIGMAR1; ligand displacement, radioligand; cell membranes): 23.3 nM
CCCC[C@H](NC(=O)[C@H](CCC(N)=O)NC(=O)[C@H](CO)NC(=O)CCCCCN)C(=O)N[C@@H](Cc1ccccc1)B(O)O — Ki (Prostate-specific antigen; enzyme activity, inhibitor, fluorescence; pH 7.8): 22 nM
O[C@@H]1[C@H](O)[C@@H]2C[C@@H]2[C@H]1n1cnc2c(NCc3cccc(Cl)c3)nc(C#Cc3ccccc3)nc21 — Ki (SIGMAR1; ligand displacement, radioligand): 7660 nM
O=c1c(O)c(-c2ccc(O)c(O)c2)oc2cc(O)cc(O)c12 — Ki (CASP7; enzyme activity, inhibitor, fluorescence): > 300000 nM
CCCC[C@H](NC(=O)[C@H](CCC(N)=O)NC(=O)[C@H](CO)NC(=O)[C@H](CO)NC(=O)CCCCCN)C(=O)N[C@@H](CC(C)C)B(O)O — Ki (Prostate-specific antigen; enzyme activity, inhibitor, fluorescence; pH 7.8): 43.1 nM
O=C1c2ccccc2CCCN1CCCCN1CCN(c2ccccn2)CC1 — Ki (ADRA1D; ligand displacement, radioligand): 980 nM
CCOC(=O)[C@@]12C[C@@H]1[C@@H](n1cnc3c(NC)nc(C#Cc4ccc(Cl)s4)cc31)[C@H](O)[C@@H]2O — Ki (SIGMAR1; ligand displacement, radioligand): 1040 nM
O=C(c1ccc(CNCCCN2CCN(c3ccc(F)cc3)CC2)cc1)c1ccc([N+](=O)[O-])cc1 — Ki (TMEM97; ligand displacement, radioligand; cell membranes): 34 nM
O=C(NCCN1CCCCC1)c1ccc(O)c(Br)c1 — Ki (SIGMAR1; ligand displacement, radioligand; cell membranes): > 10000 nM
C[C@@H]1O[C@H](CNS(=O)(=O)c2ccc(CCn3cc(CCN4CCN(c5cc6c(cc5F)c(=O)c(C(=O)O)cn6C5CC5)CC4)nn3)s2)[C@@H](O)[C@H](O)[C@@H]1O — Ki (lecB; ligand displacement, FP): 890 nM
CCCNc1nc2ccccc2n1Cc1ccc(Cl)cc1 — Ki (ADRA2B; ligand displacement, radioligand): 677 nM
CCCn1nc(C(=O)N2CCCCC2)c2c1CCC(NCCc1ccncc1)C2 (stereo not shown) — Ki (TMEM97; ligand displacement, radioligand): > 10000 nM
COc1ccccc1N1CCN(CCCCN2CCc3ccccc3C2=O)CC1 — Ki (ADRA1D; ligand displacement, radioligand): 14.2 nM
CCCC[C@H](NC(=O)[C@H](CCCCN)NC(=O)[C@H](CO)NC(=O)[C@H](CO)NC(=O)OCc1ccccc1)C(=O)N[C@@H](CCCBr)B(O)O — Ki (Prostate-specific antigen; enzyme activity, inhibitor, fluorescence; pH 7.8): 24.2 nM
C[C@@H]1O[C@H](CNS(=O)(=O)c2ccc(CCn3cc(CN4CCN(c5cc6c(cc5F)c(=O)c(C(=O)O)cn6C5CC5)CC4)nn3)s2)[C@@H](O)[C@H](O)[C@@H]1O — Ki (lecB; ligand displacement, FP): 820 nM
O=C(NCCN1CCCCC1)c1cc(Br)ccc1O — Ki (SIGMAR1; ligand displacement, radioligand; cell membranes): > 10000 nM
CCCC[C@H](NC(=O)[C@H](CCC(N)=O)NC(=O)[C@H](CO)NC(=O)[C@H](Cc1ccccc1)NC(=O)CCCCCN)C(=O)N[C@@H](CCCBr)B(O)O — Ki (Prostate-specific antigen; enzyme activity, inhibitor, fluorescence; pH 7.8): 72.3 nM
C#CCNCc1ccc(C(=O)c2ccc([N+](=O)[O-])cc2)cc1 — Ki (TMEM97; ligand displacement, radioligand; cell membranes): > 10000 nM
O=C1c2ccccc2CCN1CCCCN1CCN(c2ccccn2)CC1 — Ki (ADRA1D; ligand displacement, radioligand): 467 nM
CCCn1nc(C(=O)N2CCCCC2)c2c1CCC(Nc1ccc(Oc3ccccc3)cc1)C2 (stereo not shown) — Ki (TMEM97; ligand displacement, radioligand): 310 nM
O=C(CCCCC1SC[C@@H]2NC(=O)N[C@H]12)NCCCN(CCCN1CCN(C2CCCCC2)CC1)CC(=O)Nc1ccc(C(=O)c2ccccc2)cc1 (stereo in doubt) — Ki (TMEM97; ligand displacement, radioligand; cell membranes): 87 nM
CCCCN1CCC(COC(=O)c2ccc(N)c(OCF)c2)CC1 — Ki (ADRA1D; cell-free assay, radioligand): > 10000 nM
O=C(c1ccccc1)c1ccc(CNCCCN2C(=O)c3ccccc3C2=O)cc1 — Ki (TMEM97; ligand displacement, radioligand; cell membranes): > 10000 nM
CN(Cc1ccc(NC(=O)C2=Cc3cc(-c4ccc(OCCCF)cc4)ccc3CCC2)cc1)C1CCOCC1 — Ki (ADRA2B; ligand displacement, radioligand): 1200 nM
